Measurements: ChEMBL document CHEMBL3407478, “Development of a series of aryl pyrimidine kynurenine monooxygenase inhibitors as potential therapeutic agents for the treatment of Huntington's disease” (J Med Chem, 2015)
pIC50: −log10 of the molar value.

Assays:
[1] = Aqueous solubility of the compound; format: physicochemical
[2] = Permeability from basolateral to apical side in human Caco2 cells; format: ADME, cell-based; conditions: Caco-2, read-out: permeability
[3] = Permeability from apical to basolateral side in human Caco2 cells; format: ADME, cell-based; conditions: Caco-2, read-out: permeability
[4] = target: T1, Kynurenine 3-monooxygenase (Rattus norvegicus, UniProt O88867); experiment: Inhibition of rat KMO assessed as conversion of kynurenine to 3-hydroxykynurenine by LC-MS/MS analysis
How it was run: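 Mitochondrial fractions from mouse or rat liver tissue used as KMO source. Conversion of kynurenine to 3-hydroxykynurenine quantified by LC-MS/MS; IC50 averaged from triplicate tests.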

[5] = target: Kynurenine 3-monooxygenase (Homo sapiens, UniProt O15229); experiment: Inhibition of KMO in human PBMC
[6] = target: T1, Kynurenine 3-monooxygenase; experiment: Inhibition of KMO in rat microglia cells; format: cell-based
How it was run: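 Freshly isolated neonatal rat microglial cultures, induced to express KMO by a pro-inflammatory protocol. Exogenous KYN added; conversion to 3-HK monitored by mass spectrometry.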

[7] = tested on: Plasma; experiment: Dose normalized AUC (0 to infinity) in Sprague-Dawley rat plasma at 6.2 mg equivalents/kg, iv; format: ADME, cell-free
[8] = Clearance in Sprague-Dawley rat plasma at 6.2 mg equivalents/kg, iv; format: ADME, cell-free
[9] = tested on: Plasma; experiment: Dose normalized AUC (0 to infinity) in Sprague-Dawley rat plasma at 12 mg equivalents/kg, po; format: ADME, cell-free
[10] = tested on: Plasma; experiment: Dose normalized Cmax in Sprague-Dawley rat plasma at 12 mg equivalents/kg, po after 1 hr; format: ADME, organism-based; conditions: in vivo
[11] = Half life in Sprague-Dawley rat plasma at 12 mg equivalents/kg, po; format: ADME, cell-free
[12] = tested on: Brain; experiment: Dose normalized Cmax in Sprague-Dawley rat brain at 6.2 mg equivalents/kg, iv; format: ADME, tissue-based; conditions: in vivo
[13] = Half life in Sprague-Dawley rat brain at 6.2 mg equivalents/kg, iv; format: ADME, tissue-based
[14] = Half life in Sprague-Dawley rat brain at 12 mg equivalents/kg, po; format: ADME, tissue-based
[15] = tested on: Plasma; experiment: Dose normalized Cmax in Sprague-Dawley rat plasma at 10 mg equivalents/kg, po after 0.25 to 12 hrs; format: ADME, organism-based; conditions: in vivo
How it was run: (§1)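 Male Sprague-Dawley rats given a single oral dose of 10 mg equiv/kg as a 2 mg equiv/mL solution in 10% hydroxypropyl-β-cyclodextrin. Plasma, liver, kidney, cortex, striatum and CSF levels were measured from 0.25 to 12 h. Brain tissue was taken from nonperfused brains. CSF AUCN covers 0–8 h because the elimination phase was undefined.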

[16] = Tmax in Sprague-Dawley rat CSF at 10 mg equivalents/kg, po after 0.25 to 12 hrs; format: ADME, organism-based, Cerebrospinal fluid
How it was run: (§2)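 Fed male Sprague-Dawley rats given a single oral dose of 10 mg equiv/kg as 2 mg equiv/mL in 10% hydroxypropyl-β-cyclodextrin. Plasma, CSF, kidney, liver, and cortex and striatum from nonperfused brains sampled from 0.25 to 12 h.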

[17] = tested on: Cortex; experiment: Dose normalized AUC (0 to infinity) in Sprague-Dawley rat cortex at 10 mg equivalents/kg, po after 0.25 to 12 hrs; format: ADME, organism-based; conditions: in vivo; how it was run: as §1
[18] = tested on: Cortex; experiment: Dose normalized Cmax in Sprague-Dawley rat cortex at 10 mg equivalents/kg, po after 0.25 to 12 hrs; format: ADME, organism-based; conditions: in vivo; how it was run: as §1
[19] = Tmax in Sprague-Dawley rat cortex at 10 mg equivalents/kg, po after 0.25 to 12 hrs; format: ADME, organism-based; how it was run: as §2
[20] = tested on: Striatum; experiment: Dose normalized AUC (0 to infinity) in Sprague-Dawley rat striatum at 10 mg equivalents/kg, po after 0.25 to 12 hrs; format: ADME, organism-based; conditions: in vivo; how it was run: as §1
[21] = tested on: Striatum; experiment: Dose normalized Cmax in Sprague-Dawley rat striatum at 10 mg equivalents/kg, po after 0.25 to 12 hrs; format: ADME, organism-based; conditions: in vivo; how it was run: as §1
[22] = Half life in Sprague-Dawley rat striatum at 10 mg equivalents/kg, po after 0.25 to 12 hrs; format: ADME, organism-based; how it was run: as §1
[23] = tested on: Kidney; experiment: Dose normalized Cmax in Sprague-Dawley rat kidney at 10 mg equivalents/kg, po after 0.25 to 12 hrs; format: ADME, organism-based; conditions: in vivo; how it was run: as §1
[24] = Half life in Sprague-Dawley rat kidney at 10 mg equivalents/kg, po after 0.25 to 12 hrs; format: ADME, organism-based; how it was run: as §1
[25] = tested on: Liver; experiment: Dose normalized AUC (0 to infinity) in Sprague-Dawley rat liver at 10 mg equivalents/kg, po after 0.25 to 12 hrs; format: ADME, organism-based; conditions: in vivo; how it was run: as §1
[26] = tested on: Liver; experiment: Dose normalized Cmax in Sprague-Dawley rat liver at 10 mg equivalents/kg, po after 0.25 to 12 hrs; format: ADME, organism-based; conditions: in vivo; how it was run: as §1
[27] = Tmax in Sprague-Dawley rat liver at 10 mg equivalents/kg, po after 0.25 to 12 hrs; format: ADME, organism-based; how it was run: as §2
[28] = tested on: Brain; experiment: Dose normalized AUC (0 to infinity) in wild-type FVB/N mouse brain at 5 mg equivalents/kg, iv by LC-MS/MS analysis; format: ADME, organism-based; conditions: in vivo
How it was run: (§3)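 Male mice given a single 5 mg equiv/kg iv bolus: FVB wild type, Bcrp(−/−), Mdr1a/b(−/−) and Mdr1a/b(−/−)/Bcrp(−/−). Brain and plasma concentration–time profiles were used to derive dose-normalized AUC (0–infinity).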

[29] = tested on: Plasma; experiment: Dose normalized AUC (0 to infinity) in BCRP and MDR1a knock out FVB/N mouse plasma at 5 mg equivalents/kg, iv by LC-MS/MS analysis; format: ADME, organism-based; conditions: in vivo; how it was run: as §3
[30] = Fraction unbound in rat plasma; format: ADME, cell-free
[31] = Fraction unbound in mouse plasma; format: ADME, cell-free
[32] = tested on: Rattus norvegicus; experiment: Inhibition of KMO in Sprague-Dawley rat plasma assessed as time duration for elevation in kynurenine plasma level at 10 mg/kg, po by […] analysis; format: functional
How it was run: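 Sprague-Dawley rats given a single 10 mg/kg oral dose. KYN, 3-HK, KYNA and AA were quantified in plasma by LC-MS/MS at multiple time points.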

[33] = AUC (0 to 240 mins) in Sprague-Dawley rat striatal extracellular fluid at 10 mg/kg, po by […] analysis; format: ADME, organism-based; set-up: time < 4 hr, dose 10 mg/kg, route oral
How it was run: (§4)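 Freely moving Sprague-Dawley rats given 10 mg/kg po, with a microdialysis probe implanted in the striatum. Dialysate was sampled over 0–240 min for free compound and for KYN, KYNA, AA and 3-HK, quantified by LC-MS/MS. Metabolite changes were compared with t = 0 min by 2-way ANOVA.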

[34] = tested on: Rattus norvegicus; experiment: Inhibition of KMO in Sprague-Dawley rat striatum brain microdialysate assessed as time duration for elevation in kynurenine level at 10 mg/kg, po by […] analysis; format: functional; how it was run: as §4
[35] = tested on: Rattus norvegicus; experiment: Inhibition of KMO in Sprague-Dawley rat striatum brain microdialysate assessed as time duration for elevation in 3-hydroxykynurenice acid level by 2-fold at 10 mg/kg, po by […] analysis; format: functional; how it was run: as §4
[36] = tested on: Rattus norvegicus; experiment: Inhibition of KMO in po dosed Sprague-Dawley rat plasma assessed as elevation in kynurenine plasma level by […] analysis; format: functional, organism-based
[37] = tested on: Rattus norvegicus; experiment: Inhibition of KMO in po dosed Sprague-Dawley rat plasma assessed as elevation in anthranilic acid plasma level by […] analysis; format: functional, organism-based
[38] = Oral bioavailability in Sprague-Dawley rat plasma at 12 mg equivalents/kg
[39] = tested on: Rattus norvegicus; experiment: Inhibition of KMO in po dosed Sprague-Dawley rat plasma assessed as reduction in quinolinic acid plasma level by LC-MS/MS analysis

T1 sequence (O88867 whole entry): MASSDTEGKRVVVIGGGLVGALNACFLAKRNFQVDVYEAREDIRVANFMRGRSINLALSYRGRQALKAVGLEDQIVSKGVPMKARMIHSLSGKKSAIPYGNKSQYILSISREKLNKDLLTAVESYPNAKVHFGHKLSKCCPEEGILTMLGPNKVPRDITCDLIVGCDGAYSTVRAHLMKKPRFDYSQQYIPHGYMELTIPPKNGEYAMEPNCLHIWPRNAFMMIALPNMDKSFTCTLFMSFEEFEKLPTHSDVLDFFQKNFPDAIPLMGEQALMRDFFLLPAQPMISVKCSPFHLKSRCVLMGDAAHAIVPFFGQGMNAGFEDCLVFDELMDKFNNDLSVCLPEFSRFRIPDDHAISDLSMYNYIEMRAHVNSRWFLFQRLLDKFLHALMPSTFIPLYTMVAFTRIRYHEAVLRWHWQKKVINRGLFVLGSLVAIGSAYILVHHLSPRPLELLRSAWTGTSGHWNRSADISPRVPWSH
Sequence of Kynurenine 3-monooxygenase (Homo sapiens, UniProt O15229) (O15229 whole entry): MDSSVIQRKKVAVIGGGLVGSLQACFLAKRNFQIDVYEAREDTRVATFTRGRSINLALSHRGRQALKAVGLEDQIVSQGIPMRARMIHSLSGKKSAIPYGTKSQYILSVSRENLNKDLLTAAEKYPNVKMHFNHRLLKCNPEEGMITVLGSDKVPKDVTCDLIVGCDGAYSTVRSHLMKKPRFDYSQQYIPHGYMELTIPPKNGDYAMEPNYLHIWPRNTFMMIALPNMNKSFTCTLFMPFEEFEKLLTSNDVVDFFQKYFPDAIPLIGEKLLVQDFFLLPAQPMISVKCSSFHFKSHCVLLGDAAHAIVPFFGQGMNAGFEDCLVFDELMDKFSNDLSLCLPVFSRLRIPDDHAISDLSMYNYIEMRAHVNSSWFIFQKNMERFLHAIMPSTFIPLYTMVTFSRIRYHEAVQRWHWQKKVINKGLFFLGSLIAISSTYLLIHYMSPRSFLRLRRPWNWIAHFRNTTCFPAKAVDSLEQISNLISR

What does the source list for `O=C(O)c1cc(-c2ccc(OC3CC3)c(Cl)c2)ncn1`?
solubility [1]: > 1000 µg/mL; Papp B→A [2]: 30.4 ×10⁻⁶ cm/s; Papp A→B [3]: 18.7 ×10⁻⁶ cm/s; pIC50 [4]: 8.40; pIC50 [5]: 7.09; pIC50 [6]: 7.14; AUC/dose [7]: 12 µM·kg·h/mg; clearance [8]: 4.83 mL/min/kg; AUC/dose [9]: 7.6 µM·kg·h/mg; Cmax/dose [10]: 1.9 µM·kg/mg; half-life [11]: 2.4 h; Cmax/dose [12]: 0.25 µM·kg/mg; half-life [13]: 0.7 h; half-life [14]: 1.7 h; Cmax/dose [15]: 2.6 µM·kg/mg; Tmax [16]: 0.5 h; AUC/dose [17]: 0.056 µM·kg·h/mg; Cmax/dose [18]: 0.03 µM·kg/mg; Tmax [19]: 0.5 h; AUC/dose [20]: 0.1 µM·kg·h/mg; Cmax/dose [21]: 0.047 µM·kg/mg; half-life [22]: 2.3 h; Cmax/dose [23]: 26 µM·kg/mg; half-life [24]: 2 h; AUC/dose [25]: 20 µM·kg·h/mg; Cmax/dose [26]: 9.3 µM·kg/mg; Tmax [27]: 0.5 h; AUC/dose [28]: 0.066 µM·kg·h/mg; AUC/dose [29]: 3.6 µM·kg·h/mg; fraction unbound [30]: 0.05; fraction unbound [31]: 0.036; Time [32]: 8 h; AUC(0-t) at 4 h [33]: 0.066 µM·h; Time [34]: 40 min; Time [35]: 160 min; inhibition [36]: Dose-dependent effect; inhibition [37]: Dose-dependent effect; bioavailability [38]: 64%; inhibition [39]: Dose-dependent effect
